From ChEMBL document CHEMBL4689842, “EUbOPEN Chemogenomics Library wave 1” (2021)

Test system: Fibroblast
Assay: Multiplex assay against human fibroblast
Format: toxicity, cell-based
How it was run: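 Live cells were stained at seeding with Hoechst33342, BioTracker Green Microtubule Cytoskeleton Dye, MitoTracker Red and Annexin V Alexa Fluor 680. Following compound addition, they were imaged on a CQ1 microscope at 37°C and 5% CO2 and gated by CellPathfinder machine learning into Hoechst high-intensity objects or normal cells, with normal cells split into healthy, pyknosed or fragmented nuclei and pyknosed cells into mitotic or apoptotic. Tubulin, mitochondrial-mass and membrane-permeability phenotypes are per cents of healthy-nucleus cells.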

[1] = 12 h, 1 µM, compound concentration 1 uM, replicate 1
[2] = 12 h, 1 µM, compound concentration 1 uM, replicate 2
[3] = 12 h, 10 µM, compound concentration 10 uM, replicate 1
[4] = 12 h, 10 µM, compound concentration 10 uM, replicate 2
[5] = 24 h, 1 µM, compound concentration 1 uM, replicate 1
[6] = 24 h, 1 µM, compound concentration 1 uM, replicate 2
[7] = 24 h, 10 µM, compound concentration 10 uM, replicate 1
[8] = 24 h, 10 µM, compound concentration 10 uM, replicate 2
[9] = 48 h, 1 µM, compound concentration 1 uM, replicate 1
[10] = 48 h, 1 µM, compound concentration 1 uM, replicate 2
[11] = 48 h, 10 µM, compound concentration 10 uM, replicate 1
[12] = 48 h, 10 µM, compound concentration 10 uM, replicate 2

## CCn1c(=O)c(-c2ccc(-c3cncs3)cc2Cl)cc2cnc(Nc3ccc(N4CCN(C)CC4)cc3)nc21
[1]
  Population Apoptotic (%): 53%
  Population Fragmented Nuclei (%): 26%
  Population Healthy Nuclei (%): 37%
  Population Hoechst High Intensity Objects (%): 17%
  Population Membrane Permeable-Phenotype (%): 15%
  Population Mitochondria Different-Phenotype (%): 0%
  Population Mitotic Cells (%): 46%
  Population Normal (%): 82%
  Population Pyknosed Nuclei (%): 35%
  Population Tubulin-Different-Phenotype (%): 36%
  Total Cell Count: 108
[2]
  Population Apoptotic (%): 75%
  Population Fragmented Nuclei (%): 9%
  Population Healthy Nuclei (%): 78%
  Population Hoechst High Intensity Objects (%): 7%
  Population Membrane Permeable-Phenotype (%): 3%
  Population Mitochondria Different-Phenotype (%): 17%
  Population Mitotic Cells (%): 25%
  Population Normal (%): 92%
  Population Pyknosed Nuclei (%): 11%
  Population Tubulin-Different-Phenotype (%): 19%
  Total Cell Count: 76
[3]
  Population Apoptotic (%): 58%
  Population Fragmented Nuclei (%): 45%
  Population Healthy Nuclei (%): 9%
  Population Hoechst High Intensity Objects (%): 46%
  Population Membrane Permeable-Phenotype (%): 41%
  Population Mitochondria Different-Phenotype (%): 8%
  Population Mitotic Cells (%): 41%
  Population Normal (%): 53%
  Population Pyknosed Nuclei (%): 44%
  Population Tubulin-Different-Phenotype (%): 50%
  Total Cell Count: 230
[4]
  Population Apoptotic (%): 11%
  Population Fragmented Nuclei (%): 8%
  Population Healthy Nuclei (%): 79%
  Population Hoechst High Intensity Objects (%): 4%
  Population Membrane Permeable-Phenotype (%): 5%
  Population Mitochondria Different-Phenotype (%): 29%
  Population Mitotic Cells (%): 88%
  Population Normal (%): 96%
  Population Pyknosed Nuclei (%): 12%
  Population Tubulin-Different-Phenotype (%): 15%
  Total Cell Count: 77
[5]
  Population Apoptotic (%): 58%
  Population Fragmented Nuclei (%): 26%
  Population Healthy Nuclei (%): 47%
  Population Hoechst High Intensity Objects (%): 16%
  Population Membrane Permeable-Phenotype (%): 31%
  Population Mitochondria Different-Phenotype (%): 0%
  Population Mitotic Cells (%): 41%
  Population Normal (%): 83%
  Population Pyknosed Nuclei (%): 25%
  Population Tubulin-Different-Phenotype (%): 40%
  Total Cell Count: 111
[6]
  Population Apoptotic (%): 46%
  Population Fragmented Nuclei (%): 15%
  Population Healthy Nuclei (%): 68%
  Population Hoechst High Intensity Objects (%): 4%
  Population Membrane Permeable-Phenotype (%): 1%
  Population Mitochondria Different-Phenotype (%): 5%
  Population Mitotic Cells (%): 53%
  Population Normal (%): 95%
  Population Pyknosed Nuclei (%): 16%
  Population Tubulin-Different-Phenotype (%): 20%
  Total Cell Count: 74
[7]
  Population Apoptotic (%): 85%
  Population Fragmented Nuclei (%): 44%
  Population Healthy Nuclei (%): 6%
  Population Hoechst High Intensity Objects (%): 53%
  Population Membrane Permeable-Phenotype (%): 22%
  Population Mitochondria Different-Phenotype (%): 0%
  Population Mitotic Cells (%): 15%
  Population Normal (%): 46%
  Population Pyknosed Nuclei (%): 48%
  Population Tubulin-Different-Phenotype (%): 27%
  Total Cell Count: 615
[8]
  Population Apoptotic (%): 27%
  Population Fragmented Nuclei (%): 14%
  Population Healthy Nuclei (%): 71%
  Population Hoechst High Intensity Objects (%): 3%
  Population Membrane Permeable-Phenotype (%): 7%
  Population Mitochondria Different-Phenotype (%): 23%
  Population Mitotic Cells (%): 72%
  Population Normal (%): 96%
  Population Pyknosed Nuclei (%): 14%
  Population Tubulin-Different-Phenotype (%): 8%
  Total Cell Count: 83
[9]
  Population Apoptotic (%): 52%
  Population Fragmented Nuclei (%): 36%
  Population Healthy Nuclei (%): 39%
  Population Hoechst High Intensity Objects (%): 10%
  Population Membrane Permeable-Phenotype (%): 35%
  Population Mitochondria Different-Phenotype (%): 2%
  Population Mitotic Cells (%): 47%
  Population Normal (%): 89%
  Population Pyknosed Nuclei (%): 24%
  Population Tubulin-Different-Phenotype (%): 32%
  Total Cell Count: 105
[10]
  Population Apoptotic (%): 0%
  Population Fragmented Nuclei (%): 24%
  Population Healthy Nuclei (%): 75%
  Population Membrane Permeable-Phenotype (%): 5%
  Population Mitochondria Different-Phenotype (%): 6%
  Population Mitotic Cells (%): 0%
  Population Pyknosed Nuclei (%): 0%
  Population Tubulin-Different-Phenotype (%): 20%
  Total Cell Count: 88
[11]
  Population Apoptotic (%): 92%
  Population Fragmented Nuclei (%): 44%
  Population Healthy Nuclei (%): 5%
  Population Hoechst High Intensity Objects (%): 59%
  Population Membrane Permeable-Phenotype (%): 24%
  Population Mitochondria Different-Phenotype (%): 0%
  Population Mitotic Cells (%): 7%
  Population Normal (%): 40%
  Population Pyknosed Nuclei (%): 50%
  Population Tubulin-Different-Phenotype (%): 10%
  Total Cell Count: 1270
[12]
  Population Apoptotic (%): 100%
  Population Fragmented Nuclei (%): 43%
  Population Healthy Nuclei (%): 55%
  Population Hoechst High Intensity Objects (%): 11%
  Population Membrane Permeable-Phenotype (%): 10%
  Population Mitochondria Different-Phenotype (%): 4%
  Population Mitotic Cells (%): 0%
  Population Normal (%): 88%
  Population Pyknosed Nuclei (%): 0%
  Population Tubulin-Different-Phenotype (%): 52%
  Total Cell Count: 139

## CCN1CCN(Cc2ccc(Nc3ncc(F)c(-c4cc(F)c5nc(C)n(C(C)C)c5c4)n3)nc2)CC1.CS(=O)(=O)O
[1]
  Population Apoptotic (%): 75%
  Population Fragmented Nuclei (%): 39%
  Population Healthy Nuclei (%): 40%
  Population Hoechst High Intensity Objects (%): 15%
  Population Membrane Permeable-Phenotype (%): 17%
  Population Mitochondria Different-Phenotype (%): 21%
  Population Mitotic Cells (%): 25%
  Population Normal (%): 84%
  Population Pyknosed Nuclei (%): 20%
  Population Tubulin-Different-Phenotype (%): 57%
  Total Cell Count: 187
[2]
  Population Apoptotic (%): 40%
  Population Fragmented Nuclei (%): 17%
  Population Healthy Nuclei (%): 67%
  Population Hoechst High Intensity Objects (%): 6%
  Population Membrane Permeable-Phenotype (%): 8%
  Population Mitochondria Different-Phenotype (%): 91%
  Population Mitotic Cells (%): 60%
  Population Normal (%): 93%
  Population Pyknosed Nuclei (%): 14%
  Population Tubulin-Different-Phenotype (%): 97%
  Total Cell Count: 73
[3]
  Population Apoptotic (%): 63%
  Population Fragmented Nuclei (%): 40%
  Population Healthy Nuclei (%): 13%
  Population Hoechst High Intensity Objects (%): 17%
  Population Membrane Permeable-Phenotype (%): 52%
  Population Mitochondria Different-Phenotype (%): 5%
  Population Mitotic Cells (%): 36%
  Population Normal (%): 82%
  Population Pyknosed Nuclei (%): 46%
  Population Tubulin-Different-Phenotype (%): 47%
  Total Cell Count: 158
[4]
  Population Apoptotic (%): 83%
  Population Fragmented Nuclei (%): 32%
  Population Healthy Nuclei (%): 22%
  Population Hoechst High Intensity Objects (%): 9%
  Population Membrane Permeable-Phenotype (%): 88%
  Population Mitochondria Different-Phenotype (%): 94%
  Population Mitotic Cells (%): 16%
  Population Normal (%): 90%
  Population Pyknosed Nuclei (%): 45%
  Population Tubulin-Different-Phenotype (%): 100%
  Total Cell Count: 88
[5]
  Population Apoptotic (%): 44%
  Population Fragmented Nuclei (%): 39%
  Population Healthy Nuclei (%): 45%
  Population Hoechst High Intensity Objects (%): 21%
  Population Membrane Permeable-Phenotype (%): 15%
  Population Mitochondria Different-Phenotype (%): 8%
  Population Mitotic Cells (%): 55%
  Population Normal (%): 78%
  Population Pyknosed Nuclei (%): 15%
  Population Tubulin-Different-Phenotype (%): 69%
  Total Cell Count: 240
[6]
  Population Apoptotic (%): 58%
  Population Fragmented Nuclei (%): 20%
  Population Healthy Nuclei (%): 61%
  Population Hoechst High Intensity Objects (%): 10%
  Population Membrane Permeable-Phenotype (%): 21%
  Population Mitochondria Different-Phenotype (%): 85%
  Population Mitotic Cells (%): 41%
  Population Normal (%): 89%
  Population Pyknosed Nuclei (%): 17%
  Population Tubulin-Different-Phenotype (%): 87%
  Total Cell Count: 75
[7]
  Population Apoptotic (%): 80%
  Population Fragmented Nuclei (%): 45%
  Population Healthy Nuclei (%): 16%
  Population Hoechst High Intensity Objects (%): 25%
  Population Membrane Permeable-Phenotype (%): 46%
  Population Mitochondria Different-Phenotype (%): 0%
  Population Mitotic Cells (%): 20%
  Population Normal (%): 74%
  Population Pyknosed Nuclei (%): 38%
  Population Tubulin-Different-Phenotype (%): 53%
  Total Cell Count: 122
[8]
  Population Apoptotic (%): 97%
  Population Fragmented Nuclei (%): 27%
  Population Healthy Nuclei (%): 13%
  Population Hoechst High Intensity Objects (%): 20%
  Population Membrane Permeable-Phenotype (%): 100%
  Population Mitochondria Different-Phenotype (%): 87%
  Population Mitotic Cells (%): 2%
  Population Normal (%): 79%
  Population Pyknosed Nuclei (%): 59%
  Population Tubulin-Different-Phenotype (%): 100%
  Total Cell Count: 74
[9]
  Population Apoptotic (%): 56%
  Population Fragmented Nuclei (%): 43%
  Population Healthy Nuclei (%): 41%
  Population Hoechst High Intensity Objects (%): 37%
  Population Membrane Permeable-Phenotype (%): 6%
  Population Mitochondria Different-Phenotype (%): 12%
  Population Mitotic Cells (%): 43%
  Population Normal (%): 62%
  Population Pyknosed Nuclei (%): 15%
  Population Tubulin-Different-Phenotype (%): 69%
  Total Cell Count: 246
[10]
  Population Apoptotic (%): 75%
  Population Fragmented Nuclei (%): 53%
  Population Healthy Nuclei (%): 43%
  Population Hoechst High Intensity Objects (%): 16%
  Population Membrane Permeable-Phenotype (%): 10%
  Population Mitochondria Different-Phenotype (%): 5%
  Population Mitotic Cells (%): 25%
  Population Normal (%): 83%
  Population Pyknosed Nuclei (%): 2%
  Population Tubulin-Different-Phenotype (%): 61%
  Total Cell Count: 199
[11]
  Population Apoptotic (%): 100%
  Population Fragmented Nuclei (%): 69%
  Population Healthy Nuclei (%): 20%
  Population Hoechst High Intensity Objects (%): 33%
  Population Membrane Permeable-Phenotype (%): 41%
  Population Mitochondria Different-Phenotype (%): 5%
  Population Mitotic Cells (%): 0%
  Population Normal (%): 66%
  Population Pyknosed Nuclei (%): 9%
  Population Tubulin-Different-Phenotype (%): 76%
  Total Cell Count: 123
[12]
  Population Apoptotic (%): 77%
  Population Fragmented Nuclei (%): 35%
  Population Healthy Nuclei (%): 50%
  Population Hoechst High Intensity Objects (%): 53%
  Population Membrane Permeable-Phenotype (%): 23%
  Population Mitochondria Different-Phenotype (%): 38%
  Population Mitotic Cells (%): 22%
  Population Normal (%): 46%
  Population Pyknosed Nuclei (%): 13%
  Population Tubulin-Different-Phenotype (%): 52%
  Total Cell Count: 145
